# Assay results as given in ChEMBL document CHEMBL1123819, “Synthesis and antifungal activity of a series of novel 1,2-disubstituted propenones” (1987).
# Columns and labels:
# Format in all cases: functional
# Aspergillus fumigatus = assay: Antifungal activity against Aspergillus fumigatus was determined in vitro
# Summary of the method: (§1)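 Broth microdilution in Sabouraud's glucose broth; MIC read as the fungistatic end point. Final inocula were 1 × 10^5 cells/mL for the yeast and 1 × 10^5 conidia/mL for the mould and the dermatophyte.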
# Trichophyton benhamiae = assay: Antifungal activity against Trichophyton asteroides was determined in vitro; summary of the method: as §1
# Candida albicans [1] = assay: (§2) Antifungal activity against Candida albicans was determined in vitro; summary of the method: as §1
# Candida albicans [2] = assay: as §2; remark: listed apart in the source
# Summary of the method: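 MIC by broth microdilution in microtiter plates. Final inoculum 1 × 10^5 yeast cells per mL of Sabouraud's glucose broth. Fungistatic activity was assessed.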
SMILES,MIC (Aspergillus fumigatus),MIC (Trichophyton benhamiae),MIC (Candida albicans [1]),MIC (Candida albicans [2])
O=C(/C(=C/c1ccc(F)cc1)n1ccccc1=O)c1ccc(Cl)cc1,> 100 µg/mL,12.5 µg/mL,> 100 µg/mL,–
C=C(C(=O)c1ccc(Cl)cc1)n1ncc2ccccc2c1=O,6.3 µg/mL,1.6 µg/mL,0.8 µg/mL,–
C=C(C(=O)c1ccc(Cl)cc1Cl)n1ccccc1=O,25 µg/mL,0.8 µg/mL,0.8 µg/mL,–
C=C(C(=O)c1ccco1)n1cncn1,6.3 µg/mL,3.1 µg/mL,0.8 µg/mL,–
C=C(C(=O)c1ccccc1OC)n1ccccc1=O,> 100 µg/mL,1.6 µg/mL,3.1 µg/mL,–
C=C(CN(C)C)C(=O)c1ccc(Cl)cc1,12.5 µg/mL,6.3 µg/mL,12.5 µg/mL,–
C=C(C(=O)c1ccc(Cl)cc1)n1c(=O)ccc2ccccc21,1.6 µg/mL,0.2 µg/mL,3.1 µg/mL,–
C=C(Cn1cccn1)C(=O)c1ccc(-c2ccccc2)cc1,12.5 µg/mL,0.8 µg/mL,6.3 µg/mL,–
C=C(C(=O)c1ccc(Cl)cc1)n1cc(C)ccc1=O,3.1 µg/mL,0.8 µg/mL,0.8 µg/mL,–
COCC(C(=O)c1ccc(OC)cc1)n1cncn1 (stereo unspecified),100 µg/mL,3.1 µg/mL,3.1 µg/mL,–
C=C(C(=O)c1ccc(Cl)cc1)N1C(=O)C=NC(=O)C1C (stereo unspecified),6.3 µg/mL,3.1 µg/mL,6.3 µg/mL,–
C=C(C(=O)c1ccc(F)cc1)c1ccc(Cl)cc1Cl,12.5 µg/mL,0.4 µg/mL,3.1 µg/mL,–
C=C(Cn1ccccc1=O)C(=O)c1ccc(OC)cc1,100 µg/mL,6.3 µg/mL,25 µg/mL,–
C=C(C(=O)c1ccc(Cl)cc1)n1cncn1,6.3 µg/mL,1.6 µg/mL,0.2 µg/mL,–
C=C(C(=O)c1ccc(C#N)cc1)n1cncn1,25 µg/mL,6.3 µg/mL,1.6 µg/mL,–
C=C(C(=O)c1ccc(C(=O)OC)cc1)n1ccccc1=O,50 µg/mL,3.1 µg/mL,3.1 µg/mL,–
C=C(C(C)=O)n1cncn1,25 µg/mL,3.1 µg/mL,12.5 µg/mL,–
C=C(C(=O)c1ccc(OC)cc1)n1cncn1,12.5 µg/mL,0.8 µg/mL,0.8 µg/mL,–
C=C(C(=O)c1cccs1)c1ccc(Cl)cc1,3.1 µg/mL,0.1 µg/mL,3.1 µg/mL,–
C=C(C(=O)c1cccs1)n1cncn1,6.3 µg/mL,1.6 µg/mL,0.4 µg/mL,–
CC(C(=O)c1ccc(Cl)cc1)n1ccccc1=O (stereo unspecified),> 100 µg/mL,> 100 µg/mL,> 100 µg/mL,–

SMILES,MIC (Aspergillus fumigatus),MIC (Trichophyton benhamiae),MIC (Candida albicans [1]),MIC (Candida albicans [2])
C=C(C(=O)c1ccc(Cl)cc1Cl)n1cccn1,25 µg/mL,1.6 µg/mL,0.8 µg/mL,–
C=C(C(=O)c1ccc(Cl)cc1)n1c(=O)n(C)c2ccccc21,1.6 µg/mL,0.4 µg/mL,1.6 µg/mL,–
C=C(C(=O)c1ccc(-c2ccccc2)cc1)n1cncn1,3.1 µg/mL,0.2 µg/mL,0.4 µg/mL,–
C=C(Cn1cncn1)C(=O)c1ccc(OC)cc1,> 100 µg/mL,6.3 µg/mL,12.5 µg/mL,–
C=C(C(=O)C(C)(C)C)n1cncn1,6.3 µg/mL,6.3 µg/mL,0.4 µg/mL,–
O=C(c1ccc(Cl)cc1)C(CO)n1cnc2ccccc2c1=O (stereo unspecified),6.3 µg/mL,0.8 µg/mL,0.8 µg/mL,–
C=C(Cn1c(=O)ccc2ccccc21)C(=O)c1ccc(Cl)cc1,100 µg/mL,3.1 µg/mL,25 µg/mL,–
C=C(Cn1ccccc1=O)C(=O)c1ccc(Cl)cc1,25 µg/mL,0.8 µg/mL,1.6 µg/mL,–
C=C(C(=O)N1CCOCC1)c1ccc(Cl)cc1Cl,> 100 µg/mL,> 100 µg/mL,> 100 µg/mL,–
C=C(C(=O)c1ccc(OC)cc1)n1cnc2ccccc2c1=O,6.3 µg/mL,0.4 µg/mL,1.6 µg/mL,–
C=C(C(=O)c1cccs1)c1ccccc1,1.6 µg/mL,0.2 µg/mL,1.6 µg/mL,–
CC/C=C(\C(=O)c1ccc(Cl)cc1)n1ccccc1=O,> 100 µg/mL,25 µg/mL,> 100 µg/mL,–
C=C(C(=O)c1ccc(Cl)cc1)n1cnccc1=O,3.1 µg/mL,1.6 µg/mL,0.4 µg/mL,–
C=C(C(=O)c1ccc(Cl)cc1)n1cc(C(=O)OC)ccc1=O,3.1 µg/mL,0.8 µg/mL,0.8 µg/mL,–
C=C(C(=O)c1ccc(Cl)cc1Cl)c1ccc(Cl)cc1Cl,> 100 µg/mL,0.4 µg/mL,6.3 µg/mL,–
C=C(Cc1ccccc1)C(=O)c1cccs1,100 µg/mL,6.3 µg/mL,> 100 µg/mL,–
C=C(Cn1cncn1)C(=O)c1ccc(-c2ccccc2)cc1,12.5 µg/mL,0.4 µg/mL,1.6 µg/mL,–
C=C(C(=O)c1ccc(Cl)cc1)n1ccccc1=O,2.5 µg/mL,0.8 µg/mL,1.6 µg/mL,–
C=C(Cn1cncn1)C(=O)c1ccc(Cl)cc1,12.5 µg/mL,1.6 µg/mL,0.4 µg/mL,–
C=C(C(=O)c1ccccc1)n1ccccc1=O,50 µg/mL,1.6 µg/mL,6.3 µg/mL,–
C=C(Cn1ccccc1=O)C(=O)c1ccc(-c2ccccc2)cc1,50 µg/mL,0.8 µg/mL,6.3 µg/mL,–

SMILES,MIC (Aspergillus fumigatus),MIC (Trichophyton benhamiae),MIC (Candida albicans [1]),MIC (Candida albicans [2])
C=C(C(=O)c1ccc(-c2ccccc2)cc1)n1ccccc1=O,12.5 µg/mL,0.4 µg/mL,0.8 µg/mL,–
C=C(C(=O)c1ccc(Cl)cc1)n1cc(Cl)ccc1=O,3.1 µg/mL,0.8 µg/mL,0.8 µg/mL,–
C=C(C(=O)C(C)(C)C)n1ccccc1=O,> 100 µg/mL,6.3 µg/mL,50 µg/mL,–
C=C(Cn1ccccc1=O)C(=O)c1ccsc1,50 µg/mL,6.3 µg/mL,50 µg/mL,–
C=C(C(=O)c1ccc(Cl)cc1)n1cnc2ccccc2c1=O,0.4 µg/mL,0.1 µg/mL,0.1 µg/mL,–
C=C(C(=O)c1ccc(-c2ccccc2)cc1)n1cnc2ccccc2c1=O,> 100 µg/mL,25 µg/mL,> 100 µg/mL,–
C=C(C(=O)c1ccc(C)cc1)n1cncn1,6.3 µg/mL,0.8 µg/mL,0.2 µg/mL,–
C=C(C)C(=O)c1ccco1,25 µg/mL,1.6 µg/mL,25 µg/mL,–
C=C(Cn1cnc2ccccc2c1=O)C(=O)c1ccc(Cl)cc1,6.3 µg/mL,3.1 µg/mL,3.1 µg/mL,–
C=C(C(=O)Nc1ccc(Cl)cc1)c1ccc(Cl)cc1Cl,> 100 µg/mL,> 100 µg/mL,> 100 µg/mL,–
COc1ccc(C(=O)C(CO)n2cncn2)cc1 (stereo unspecified),100 µg/mL,3.1 µg/mL,3.1 µg/mL,–
C=C(C(=O)c1ccc(F)cc1)n1cncn1,6.3 µg/mL,0.8 µg/mL,0.4 µg/mL,–
C=C(C(=O)c1ccc(Cl)cc1)N1CC(=O)N=CC1=O,> 100 µg/mL,12.5 µg/mL,12.5 µg/mL,–
C=C(C(=O)c1ccccc1)n1cc(Cl)ccc1=O,25 µg/mL,3.1 µg/mL,6.3 µg/mL,–
C=C(C(=O)c1ccc(Cl)cc1)n1c(O)nc2ccccc21,12.5 µg/mL,3.1 µg/mL,6.3 µg/mL,–
C=C(Cn1cncn1)C(=O)c1ccsc1,100 µg/mL,6.3 µg/mL,12.5 µg/mL,–
Clc1ccccc1C(c1ccccc1)(c1ccccc1)n1ccnc1 [CLOTRIMAZOLE],1.6 µg/mL,0.1 µg/mL,1.6 µg/mL,–
C=C(c1ccccc1OCc1cccc(Cl)c1)n1ccnc1 [CROCONAZOLE],3.1 µg/mL,0.1 µg/mL,–,3.1 µg/mL
Clc1ccc(COC(Cn2ccnc2)c2ccc(Cl)cc2Cl)cc1 (stereo unspecified) [ECONAZOLE],3.1 µg/mL,0.1 µg/mL,3.1 µg/mL,–
Clc1ccc(COC(Cn2ccnc2)c2ccc(Cl)cc2Cl)c(Cl)c1 (stereo unspecified) [MICONAZOLE],6.3 µg/mL,0.1 µg/mL,3.1 µg/mL,–
